Source: ChEMBL document CHEMBL1208778, “Synthesis and anti-cancer activity of chalcone linked imidazolones” (2010)

Assays:
Format in all cases: functional
MDA-MB-435 = assay: Growth inhibition of human MDA-MB-435 cells
How it was run: (§1)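 Five-dose testing was run within the NCI (Bethesda) in vitro Anticancer Screen Program on a panel of 53 human tumour cell lines from nine cancer types. Growth inhibition is reported as GI50.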

PC-3 = assay: Growth inhibition of human PC3 cells; how it was run: as §1
[1] = Growth inhibition of human Hs 578T cells; how it was run: as §1
HCT-15 = assay: Growth inhibition of human HCT15 cells; how it was run: as §1
SNB-75 = assay: Growth inhibition of human SNB75 cells
How it was run: (§2)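 Compounds that passed a preliminary screen were tested at five doses in the NCI (Bethesda) in vitro Anticancer Screen Program against a 53-line human tumour panel spanning leukemia, lung, colon, CNS, melanoma, ovarian, renal, prostate and breast. Growth inhibition is reported as GI50.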

UACC-257 = assay: Growth inhibition of human UACC257 cells; how it was run: as §2
MCF7 [2] = assay: Cell cycle arrest in human MCF7 cells assessed as accumulation at G1 phase at 10 uM after 24 hrs by FACS analysis
How it was run: (§3)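 MCF-7 breast carcinoma cells were exposed to 10 µM test compound for 24 h, with DMSO as the vehicle control. Cell-cycle distribution was read by FACS as the percentage of cells in G0, G1, S and G2/M.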

K562 = assay: Growth inhibition of human K562 cells; how it was run: as §1
MCF7 [3] = assay: Cell cycle arrest in human MCF7 cells assessed as accumulation at G0 phase at 30 uM after 24 hrs by FACS analysis
How it was run: (§4)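 MCF-7 cells were treated at 30 µM for 24 h alongside a DMSO control. Fractions in G0, G1, S and G2/M phases were measured by FACS, and values are means of three experiments.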

M14 = assay: Growth inhibition of human M14 cells; how it was run: as §1
A549 = assay: Growth inhibition of human A549 cells; how it was run: as §1
OVCAR-8 = assay: Growth inhibition of human OVCAR8 cells; how it was run: as §1
NCI/ADR-RES = assay: Growth inhibition of human NCI/ADR-RES cells; how it was run: as §1
SNB-19 = assay: Growth inhibition of human SNB19 cells; how it was run: as §2
HT-29 = assay: Growth inhibition of human HT-29 cells; how it was run: as §1
SK-MEL-2 = assay: Growth inhibition of human SK-MEL-2 cells; how it was run: as §1
SW-620 = assay: Growth inhibition of human SW620 cells; how it was run: as §2
KM12 = assay: Growth inhibition of human KM12 cells; how it was run: as §1
OVCAR-5 = assay: Growth inhibition of human OVCAR5 cells; how it was run: as §1
T47D = assay: Growth inhibition of human T47D cells; how it was run: as §2
SK-OV-3 = assay: Growth inhibition of human SKOV3 cells; how it was run: as §2
SN12C = assay: Growth inhibition of human SN12C cells; how it was run: as §2
SF-295 = assay: Growth inhibition of human SF295 cells; how it was run: as §1
UACC-62 = assay: Growth inhibition of human UACC62 cells; how it was run: as §2
MCF7 [4] = assay: Cell cycle arrest in human MCF7 cells assessed as accumulation at G2/M phase at 30 uM after 24 hrs by FACS analysis; how it was run: as §4
HCT-116 = assay: Growth inhibition of human HCT116 cells; how it was run: as §1
MCF7 [5] = assay: Growth inhibition of human MCF7 cells; how it was run: as §1
MCF7 [6] = assay: Cell cycle arrest in human MCF7 cells assessed as accumulation at G2/M phase at 10 uM after 24 hrs by FACS analysis; how it was run: as §3
HCC 2998 = assay: Growth inhibition of human HCC2998 cells; how it was run: as §1
SK-MEL-5 = assay: Growth inhibition of human SK-MEL-5 cells; how it was run: as §1
SF-539 = assay: Growth inhibition of human SF539 cells; how it was run: as §1
MCF7 [7] = assay: Cell cycle arrest in human MCF7 cells assessed as accumulation at G1 phase at 30 uM after 24 hrs by FACS analysis; how it was run: as §4
NCI-H322M = assay: Growth inhibition of human NCI-H322M cells; how it was run: as §1
UO-31 = assay: Growth inhibition of human UO31 cells; how it was run: as §2
A498 = assay: Growth inhibition of human A498 cells; how it was run: as §1
MDA-MB-231 = assay: Growth inhibition of human MDA-MB-231 cells; how it was run: as §1
MCF7 [8] = assay: Cell cycle arrest in human MCF7 cells assessed as accumulation at S phase at 30 uM after 24 hrs by FACS analysis; how it was run: as §4
COLO 205 = assay: Growth inhibition of human COLO205 cells; how it was run: as §1
SF-268 = assay: Growth inhibition of human SF268 cells; how it was run: as §1
CAKI-1 = assay: Growth inhibition of human Caki1 cells; how it was run: as §1
MCF7 [9] = assay: Cell cycle arrest in human MCF7 cells assessed as accumulation at S phase at 10 uM after 24 hrs by FACS analysis; how it was run: as §3
BT-549 = assay: Growth inhibition of human BT549 cells; how it was run: as §1
NCI-H23 = assay: Growth inhibition of human NCI-H23 cells; how it was run: as §1
Malme-3M = assay: Growth inhibition of human MALME-3M cells; how it was run: as §1
SK-MEL-28 = assay: Growth inhibition of human SK-MEL-28 cells; how it was run: as §1
RXF 393 = assay: Growth inhibition of human RXF393 cells; how it was run: as §1
NCI-H226 = assay: Growth inhibition of human NCI-H226 cells; how it was run: as §1
[10] = Growth inhibition of human RPMI8266 cells; how it was run: as §1
LOX IMVI = assay: Growth inhibition of human LOXIMVI cells; how it was run: as §1
786-0 = assay: Growth inhibition of human 786-0 cells; how it was run: as §1
ACHN = assay: Growth inhibition of human ACHN cells; how it was run: as §1
U-251 = assay: Growth inhibition of human U251 cells; how it was run: as §2
HOP-92 = assay: Growth inhibition of human HOP92 cells; how it was run: as §1
MCF7 [11] = assay: Cell cycle arrest in human MCF7 cells assessed as accumulation at G0 phase at 10 uM after 24 hrs by FACS analysis; how it was run: as §3
EKVX = assay: Growth inhibition of human EKVX cells; how it was run: as §1
HOP-62 = assay: Growth inhibition of human HOP62 cells; how it was run: as §1
OVCAR-3 = assay: Growth inhibition of human OVCAR-3 cells; how it was run: as §1
NCI-H460 = assay: Growth inhibition of human NCI-H460 cells; how it was run: as §1
OVCAR-4 = assay: Growth inhibition of human OVCAR4 cells; how it was run: as §1
TK-10 = assay: Growth inhibition of human TK10 cells; how it was run: as §2
NCI-H522 = assay: Growth inhibition of human NCI-H522 cells; how it was run: as §1

O=C(/C=C/c1cccc(O)c1)c1cccc(-n2cc(-c3ccccc3)[nH]c2=O)c1
GI50 (MDA-MB-435): 3.12 µM
GI50 (PC-3): 2.82 µM
GI50 [1]: 6.14 µM
GI50 (HCT-15): 3.1 µM
GI50 (SNB-75): 12.1 µM
GI50 (UACC-257): 7.68 µM
Activity (MCF7 [2]): 57.26%
GI50 (K562): 3.35 µM
Activity (MCF7 [3]): 11.07%
GI50 (M14): 4.53 µM
GI50 (A549): 3.89 µM
GI50 (OVCAR-8): 2.8 µM
GI50 (NCI/ADR-RES): 3.73 µM
GI50 (SNB-19): 10.9 µM
GI50 (HT-29): 3.33 µM
GI50 (SK-MEL-2): 8.26 µM
GI50 (SW-620): 2.41 µM
GI50 (KM12): 1.83 µM
GI50 (OVCAR-5): 5.44 µM
GI50 (T47D): 4.24 µM
GI50 (SK-OV-3): 11.1 µM
GI50 (SN12C): 3.14 µM
GI50 (SF-295): 18.2 µM
GI50 (UACC-62): 3.65 µM
Activity (MCF7 [4]): 17.8%
GI50 (HCT-116): 3.02 µM
GI50 (MCF7 [5]): 2.47 µM
Activity (MCF7 [6]): 22.16%
GI50 (HCC 2998): 4.09 µM
GI50 (SK-MEL-5): 3.18 µM
GI50 (SF-539): 1.98 µM
Activity (MCF7 [7]): 53.92%
GI50 (NCI-H322M): 10.6 µM
GI50 (UO-31): 2.16 µM
GI50 (A498): 14.3 µM
GI50 (MDA-MB-231): 3.86 µM
Activity (MCF7 [8]): 17.21%
GI50 (COLO 205): 2.01 µM
GI50 (SF-268): 4.53 µM
GI50 (CAKI-1): 13.3 µM
Activity (MCF7 [9]): 18.48%
GI50 (BT-549): 9.32 µM
GI50 (NCI-H23): 3.35 µM
GI50 (Malme-3M): 6.21 µM
GI50 (SK-MEL-28): 5.63 µM
GI50 (RXF 393): 1.89 µM
GI50 (NCI-H226): 24.8 µM
GI50 [10]: 2.15 µM
GI50 (LOX IMVI): 1.85 µM
GI50 (786-0): 2.98 µM
GI50 (ACHN): 2.76 µM
GI50 (U-251): 1.61 µM
GI50 (HOP-92): 5.04 µM
Activity (MCF7 [11]): 2.1%
GI50 (EKVX): 15.6 µM
GI50 (HOP-62): 6.93 µM
GI50 (OVCAR-3): 3.08 µM
GI50 (NCI-H460): 2.49 µM
GI50 (OVCAR-4): 5.3 µM

O=C(/C=C/c1cccc(O)c1)c1cccc(-n2cc(-c3ccc(Cl)cc3)[nH]c2=O)c1
GI50 (MDA-MB-435): 2.06 µM
GI50 [1]: 4 µM
GI50 (HCT-15): 2.33 µM
GI50 (SNB-75): 1.46 µM
GI50 (UACC-257): 4.07 µM
Activity (MCF7 [2]): 59.35%
GI50 (K562): 0.4 µM
Activity (MCF7 [3]): 17.17%
GI50 (M14): 2.01 µM
GI50 (A549): 3.55 µM
GI50 (OVCAR-8): 0.99 µM
GI50 (NCI/ADR-RES): 2.2 µM
GI50 (SNB-19): 1.92 µM
GI50 (HT-29): 1.9 µM
GI50 (SK-MEL-2): 2.07 µM
GI50 (SW-620): 1.62 µM
GI50 (KM12): 1.34 µM
GI50 (OVCAR-5): 2.19 µM
GI50 (T47D): 1.92 µM
GI50 (SK-OV-3): 4.21 µM
GI50 (TK-10): 2.83 µM
GI50 (SN12C): 1.95 µM
GI50 (SF-295): 1.79 µM
GI50 (UACC-62): 1.85 µM
Activity (MCF7 [4]): 10.8%
GI50 (HCT-116): 1.23 µM
GI50 (MCF7 [5]): 1.27 µM
Activity (MCF7 [6]): 23.63%
GI50 (HCC 2998): 13.7 µM
GI50 (SK-MEL-5): 1.53 µM
GI50 (SF-539): 1.68 µM
Activity (MCF7 [7]): 58.33%
GI50 (NCI-H322M): 2.52 µM
GI50 (UO-31): 0.55 µM
GI50 (A498): 3.71 µM
GI50 (MDA-MB-231): 3.35 µM
Activity (MCF7 [8]): 13.7%
GI50 (COLO 205): 2.29 µM
GI50 (SF-268): 1.78 µM
GI50 (CAKI-1): 1.72 µM
Activity (MCF7 [9]): 13.92%
GI50 (BT-549): 1.45 µM
GI50 (NCI-H23): 2.78 µM
GI50 (Malme-3M): 1.83 µM
GI50 (SK-MEL-28): 3.64 µM
GI50 (RXF 393): 1.51 µM
GI50 (NCI-H226): 2.31 µM
GI50 [10]: 1.55 µM
GI50 (LOX IMVI): 1.57 µM
GI50 (NCI-H522): 1.65 µM
GI50 (786-0): 1.57 µM
GI50 (ACHN): 1.84 µM
GI50 (U-251): 0.58 µM
GI50 (HOP-92): 1.6 µM
Activity (MCF7 [11]): 3.1%
GI50 (EKVX): 2.4 µM
GI50 (HOP-62): 2.36 µM
GI50 (OVCAR-3): 1.56 µM
GI50 (NCI-H460): 2.41 µM
GI50 (OVCAR-4): 2.21 µM
